Measured values of several laboratories.
Protocols differ between the studies behind these lines.
Target: Serine/threonine-protein kinase 38 (STK38, Homo sapiens, UniProt Q15208)

Structure (SMILES)	test	system	conditions	measurement	value
c1ccc(N2CCN(Cc3nc4ccccc4[nH]3)CC2)nc1	binding, competition with immobilised ligand		1 µM	remaining binding	89%
c1nc2c(Nc3ccc4c(c3)OCCO4)nc(Nc3ccc4c(c3)OCCO4)nc2[nH]1	enzyme activity, inhibitor		10 µM	activity vs control	73%
CC(C)(O)[C@H]1CC[C@H](Nc2ccc3ncc(-c4cccc(C(F)(F)F)c4)n3n2)CC1	enzyme activity, inhibitor		1 µM	remaining activity	96.7%
CCC(=N\O)/C(C)=C/c1ccc(F)cc1	cell-free assay, competition with immobilised ligand		1 µM	remaining binding	94%
CC/C(=N\NC(=O)NCc1cccc(O)c1)c1ccc(O)c(C)c1O	enzyme activity, inhibitor		0.1 µM	inhibition	18.8%
CCN1CCN(Cc2ccc(NC(=O)c3ccc(C)c(Oc4ccnc5[nH]ccc45)c3)cc2C(F)(F)F)CC1	target engagement in cells, inhibitor, chemoproteomics	A-375	5 µM	inhibition	-0.846%
Cc1cc(NC(=O)c2cccc(S(F)(F)(F)(F)F)c2)cc(-n2ccn3nc(-c4cccnc4)cc23)c1	cell-free assay, competition with immobilised ligand		1 µM	remaining binding	92.3%
COc1cc2c(N3CCN(C(=O)Nc4ccc(OC(C)C)cc4)CC3)ncnc2cc1OCCCN1CCCCC1	cell-free assay		0.5 µM	remaining signal	99.1%
CN1CCC2(CC1)NC(=O)c1c(c3ccc(Cl)c(Cl)c3n1C)C2C#N (racemic)	thermal stability, DSF		10 µM	ΔTm	0 °C
O=C(Nc1cnn(-c2csc(C(=O)NC3COC3)c2)c1)Nc1c(F)cccc1Cl	enzyme activity, inhibitor		5 µM	remaining activity	95.5%
Cn1c2c(c3ccc(Cl)c(Cl)c31)C(C#N)C1(CCNCC1)NC2=O (racemic)	thermal stability, DSF		10 µM	ΔTm	0.4 °C
CCCOc1ccc([C@@H]2[C@@H](C(=O)O)[C@H](c3ccc4c(c3)OCO4)CN2CC(=O)Nc2c(CC)cccc2CC)cc1	cell-free assay, competition with immobilised ligand		1 µM	remaining binding	83%
CCN1CCC2(CC1)NC(=O)c1c(c3ccc(Cl)c(Cl)c3n1C)C2C#N (racemic)	thermal stability, DSF		10 µM	ΔTm	0.1 °C
O=C(Nc1cnc(Oc2ccc(F)cc2)nc1)N1CCc2ncccc2[C@@H]1c1ccc(F)cc1	cell-free assay, competition with immobilised ligand		1 µM	remaining binding	91%
Cn1c2c(Cl)c(Cl)ccc2c2cn[nH]c(=O)c21	thermal stability, DSF		10 µM	ΔTm	0 °C
O=C1NC(=O)c2cc(Nc3ccc(F)cc3)c(Nc3ccc(F)cc3)cc21	cell-free assay		0.5 µM	remaining signal	85.5%
Cn1c2c(c3ccc(Cl)c(Cl)c31)C(C#N)C(C)(C)NC2=O (stereo not drawn)	thermal stability, DSF		10 µM	ΔTm	0.1 °C
C[C@H](c1ccnc(Nc2nc3ccc(-c4cc(N(C)C)ncn4)cc3[nH]2)c1)N1CCN(C(=O)CC(F)(F)F)CC1	cell-free assay, competition with immobilised ligand		0.1 µM	remaining binding	100%
